# Lmaj promast = Leishmania major promastigote growth inhibition; inhibition, % at 10 µM; Leishmania major promastigotes, resazurin fluorescence viability; 9% of 200,000 active; in the data active = inhibition above about 50%;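 also: promastigotes grown with compound for 44 hours at 28 °C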
# Dynein transport = dynein cargo transport inhibition. 3617.4 mouse cells, GR-EGFP nuclear translocation imaging; test concentration mostly 20 µM; stimulated with dexamethasone, 1 µM; active compounds read low. 0.47% of 220,000 active. z-score, hits read low;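 active = plate z-score of nuclear minus cytoplasmic receptor signal below a set negative limit, without overly bright fluorescence or cell loss, cut at about -3.5 in these data, passing the limit was not always enough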;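 also: z-score of nuclear minus cytoplasmic ring GR-EGFP intensity difference per well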
#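 medium = tetracycline-free induction medium containing charcoal-stripped FBS | probe or stimulus = dexamethasone, 1.0 µM final | timing = 48 h induction, then 1 h compound, then 30 min agonist, 37 °C | detection = automated 10x imaging of fixed Hoechst-stained cells | read-out basis = nuclear versus cytoplasmic GR-EGFP signal, averaged per well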
# UPR CHOP act = activators of apoptotic arm of unfolded protein response (CHOP). CHO-CHOP luciferase reporter, UPR activation, luminescence; percent of tunicamycin response over DMSO baseline. activation, % at 10 µM. 0.34% of 330,000 active. AID 449763;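 active = at 10 µM dose, activation of 40% or more, normalized to positive control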;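 also: 100% = tunicamycin at 10 µg/mL and 0% = DMSO alone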
#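 assay system = CHO CHOP reporter cells | amount = 500 CHO-CHOP cells per well | buffer or medium = F12 with 10% FBS | incubation = 16-18 h cell attachment, then 6 h compound exposure, 37 °C | detection = luminescence read with Steady-Glo | read-out = percent activation relative to tunicamycin control | controls = tunicamycin high control, DMSO low control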
# T cruzi repl = blocks replication of Trypanosoma cruzi; AID 1885; 1.4% of 300,000 active; inhibition, % (test concentration not listed); T. cruzi beta-gal in NIH3T3, luminescence, 90 h;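 active = mean inhibition across valid replicates above about 55%, limit read from the data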;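 also: signal also drops with host cell toxicity which is not excluded here; 0% = plate median of DMSO wells and 100% = zero luminescence signal; higher percent means less beta-gal luminescence so fewer parasites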
#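 System – NIH/3T3 host cells with β-galactosidase reporter T. cruzi · Doses – single 50 nL compound addition per well in DMSO · Reagent – 5000 T. cruzi trypomastigotes/well · Medium – Low-serum DMEM with 2% FBS · Timing – ≥90 h infection period, 3 h prior cell attachment · Evaluation – parasite load inhibition, % · Technique – GalScreen luminescence, 60 min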
# UPR XBP1 act = adaptive UPR (XBP1) activation; CHO-XBP1 luciferase reporter, IRE1-XBP1 UPR activation, luminescence; percent of tunicamycin response, DMSO as zero; activation, % at 20 µM; 0.33% of 330,000 active;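 active = versus positive control, 20 µM dose yields 30% or more activation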;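 also: 100% = tunicamycin at 10 µg/mL and 0% = DMSO only wells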
#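 Test system: CHO-XBP1 luciferase reporter cells | Buffer or medium: Serum-containing F12 medium, 10% FBS | Schedule: 6 h compound exposure at 37 °C, 5% CO2 | Detection: Steady-Glo luciferase glow luminescence, 10 min after reagent addition | Read-out basis: Activation, % of tunicamycin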
# CHOP inh = blocks CHOP induction under ER stress; CHO-K1 CHOP-promoter luciferase, tunicamycin-induced, 15-18 h; inhibition, % at 10 µM; 3.8% of 220,000 active;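 active = compounds that reduced the stress-induced luciferase reporter signal by more than about 70% of percent inhibition, limit read from the data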;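 also: 0% = tunicamycin plus vehicle and 100% = wells without tunicamycin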
# UPR XBP1 confirm = adaptive UPR (XBP1) activation, confirmed | CHO-XBP1 IRE1-XBP1 luciferase reporter, luminescence | activation, % at 20 µM | AID 485299 | 63% of 1,000 active | shares compounds with UPR XBP1 act;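 active = reporter signal at least 30% of the positive control's activation in two or more of four replicate wells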;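 also: plate controls were DMSO negative control for no effect and tunicamycin 10 µg/mL positive control for full effect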
# An asterisk follows results filed as active; / = no result given. This excerpt belongs to a sample that is enriched for hits.
SMILES,Lmaj promast,Dynein transport,UPR CHOP act,T cruzi repl,UPR XBP1 act,CHOP inh,UPR XBP1 confirm
Cc1cc(NC(=O)c2cc(-c3ccncc3)nc3c(C)cccc23)no1,12.0,0.0481,8.3,0.9,152.8*,/,183.8*
O=C(Cc1n[nH]c(=O)[nH]c1=O)N/N=C/CCc1ccccc1,/,-0.142,-1.6,0.7,-1.4,14.3,/
Cc1cccc(NC(=O)c2nc[nH]c2C(=O)Nc2ccccc2[N+](=O)[O-])c1,56.9*,-0.89,12.8,-17.1,30.3*,12.8,42.2*
Cc1cc(C)c2c(CCl)cc(=O)oc2c1,/,-1.43,31.8,-5.9,40.7*,-28.7,37.8*
O=C(c1cccs1)N1CCc2c([nH]c3ccccc23)C1c1ccccn1 (stereo unspecified),17.2,0.157,0.6,7.8,1.9,1.2,/
CCC(=O)Nc1ccc(NC(=O)CSc2nc3cc4c(cc3cc2C)CCC4)cc1,23.5,0.382,1.0,48.7,49.6*,94.4*,39.9*
CC(C)CN(C(=O)CN1CCc2ccccc21)c1c(N)n(CC(C)C)c(=O)[nH]c1=O,-2.6,0.252,-0.1,-4.6,-2.0,-6.2,/
CCOC(=O)Nc1nc(-c2ccccc2)c(C(=O)c2ccccc2)s1,5.7,0.452,0.3,7.1,31.2*,44.4,12.1
CCOC(=O)[C@@H]1[C@H]2COc3ccccc3[C@H]2N2C(=O)N(c3ccc(Cl)cc3)C(=O)[C@@]12C,/,/,-2.1,13.2,1.4,/,/
COc1ccc(-c2c/c(=N\c3nc(-c4ccccc4)c(C)s3)c3ccccc3o2)cc1O,10.4,2.41,6.5,-10.1,33.6*,/,39.2*
COc1ccc(/C=N/NC(=O)c2cc3c(OC)ccc(OC)c3[nH]2)cc1O,/,/,1.4,0.1,31.9*,/,21.1
Nc1nc(-c2cc(O)ccc2[N+](=O)[O-])cc(-c2ccccc2)c1[N+](=O)[O-],/,/,36.4,-2.9,310.7*,/,214.1*
CC1=C(C(=O)OCc2ccccc2)C(c2ccc([N+](=O)[O-])cc2)NC(=O)N1CCCC(=O)O (stereo unspecified),/,/,1.3,-5.9,52.9*,/,-1.0
O=C(COC(=O)c1cc(Cl)ccc1O)NNC(=O)c1ccccc1F,/,/,-0.5,/,-2.0,/,/
Cc1cccc2sc(NC(=O)C3CSC4(C)CCC(=O)N34)nc12 (stereo unspecified),/,/,-0.1,6.8,30.8*,/,-1.8
Cc1cccc(N(CC(=O)NC2CCCCC2)C(=O)c2csnn2)c1,/,/,-0.7,-9.9,2.3,/,/
COc1ccccc1NS(=O)(=O)c1cc(NC(C)=O)ccc1N1CCCCC1,42.6,1.27,0.2,11.5,-3.0,28.0,/
O=c1c2cc(Cl)ccc2[nH]c(=S)n1Cc1ccco1,-0.3,-0.127,0.4,-17.1,-1.6,58.5,/
CC1CC(C)CN(C(=O)CNS(=O)(=O)c2ccc(Br)s2)C1 (stereo unspecified),-3.7,-0.367,-1.2,11.3,-3.0,32.5,/
COc1cccc(CC2(CO)CCCN(Cc3ccccc3Cl)C2)c1 (stereo unspecified),/,/,1.9,25.9,-0.6,/,/
O=C(Nc1ccccc1N1CCOCC1)C1CCCO1 (stereo unspecified),/,/,0.2,/,4.0,/,/
CCOC(=O)c1nnc(-c2ccc(C)cc2)nc1Oc1ccc(Cl)cc1Cl,-5.5,-3.15,31.0,1.6,93.8*,65.3,123.7*
Brc1ccc2c(c1)C(c1ccc(N3CCOCC3)cc1)=NNC(c1cccs1)=N2,78.2*,-0.102,2.5,21.9,88.0*,26.8,81.2*
O=C(CN1CCCCC1)NC(=O)NC1CCCC1,-2.1,-0.679,0.0,0.1,-2.0,46.7,/
CCOC(=O)C(NC(=O)Nc1ccc(C(N)=O)cc1)(c1ccccc1)C(F)(F)F (stereo unspecified),0.7,0.708,-0.2,-0.1,-0.9,-9.7,/
Clc1ccc2c(c1)C(N1CCNCC1)Cc1ccccc1S2 (stereo unspecified),100.5*,-4.5,5.3,3.8,62.9*,79.3*,72.5*
CCOC(=O)c1nnc(-c2ccccc2)nc1Sc1c(Cl)cccc1Cl,34.7,-1.27,26.0,-8.1,47.3*,13.6,96.7*

# Assay outcomes deposited in PubChem BioAssay by several laboratories.
